The text below walks through data of ChEMBL document CHEMBL1124262, “Cardiotonic agents. Synthesis and inotropic activity of a series of isoquinolin-3-ol derivatives” (J Med Chem, 1988).

Experiment [1] deals with Canis familiaris. The experiment can be described thus: Percent change in heart rate (HR) in anesthetized open chest dogs after a iv dose of 1.75 mg/kg. It counts as functional, Canis lupus familiaris. The gist of the method: (§1)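 Anesthetized open-chest dogs, one drug per animal. Compound is in DMF diluted to 10% in saline, or given as the HCl salt in saline. It is infused into the femoral vein by pump at 0.58-2.2 mL/min in 3-4 stepwise cumulative doses, each over 5 min after the prior peak. Readings are CF by right-ventricle strain gauge, dP/dtmax by Millar LV catheter, HR by cardiotachometer and MAP from femoral artery, as % change from predrug control.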

Experiment [2] concerns Canis familiaris. In words: Percent change in left ventricular pressure (dP/dtmax) in anesthetized dog after iv administration at 1.75 mg/kg. It counts as functional, Canis lupus familiaris, Heart left ventricle. The gist of the method:
as §1

For experiment [3], the system named is Canis familiaris. The experiment can be described thus: Percent increase in contractile force (CF) in anesthetized open-chest dogs iv administration of 1.75 mg/kg. It counts as functional, Canis lupus familiaris. The gist of the method:
(§2)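 Anesthetized open-chest dogs. After a right thoracotomy, contractile force was recorded by a Walton Brodie strain gauge sutured to the right ventricle at 100 g baseline tension. Compound was given iv by infusion pump into a femoral vein, one drug per animal, in three to four stepwise increasing doses. Each dose ran over 5 min, starting once the previous dose's effect peaked. Values are % increase over predrug control vs cumulative mg/kg dose.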

The test system of experiment [4] is Canis familiaris. The experiment can be described thus: Percent change in mean arterial blood pressure (MAP) in anesthetized open chest dogs iv administration at 1.75 mg/kg. Format: functional, Canis lupus familiaris. The gist of the method: as §1
For experiment [5], the system named is Canis familiaris. In words: (§3) Percent change in heart rate (HR) in anesthetized open chest dogs after a iv dose of 0.1 mg/kg. Format: functional, Canis lupus familiaris. The gist of the method:
as §1

Experiment [6] has as its system Canis familiaris. The experiment is described as §3. It counts as functional, Canis lupus familiaris. The gist of the method:
as §1
This is another data set of the same source.

Experiment [7] relates to Canis familiaris. The experiment can be described thus: Percent increase in contractile force (CF) in anesthetized open-chest dogs id administration of 0.100 mg/kg. Format: functional, Canis lupus familiaris. The note with it: dose 0.1 mg/kg; route intraduodenal. The gist of the method:
(§4)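 Anesthetized open-chest dogs. A 10-mL bolus is injected into the duodenum through a catheter placed 2 cm distal to the pylorus. Contractile force is measured with a Walton Brodie strain gauge sutured to the right ventricle, at a baseline tension of 100 g, and monitored continuously. Results are given as % increase from predrug control against cumulative dose.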

Experiment [8] has as its system Canis familiaris. In words: Percent increase in contractile force (CF) in anesthetized open-chest dogs iv administration of 0.100 mg/kg. The note with it: dose 0.1 mg/kg. It counts as functional, Canis lupus familiaris. The gist of the method:
as §1

The test system of experiment [9] is Canis familiaris. The experiment can be described thus: (§5) Percent change in mean arterial blood pressure (MAP) in anesthetized open chest dogs iv administration at 0.1 mg/kg. It counts as functional, Canis lupus familiaris. The gist of the method: as §1
Experiment [10] relates to Canis familiaris. Described as §5. Format: functional, Canis lupus familiaris. The gist of the method:
as §1
This is another data set of the same source.

In experiment [11] the test system is Canis familiaris. In words: Percent increase in left ventricular pressure (dP/dtmax) of anesthetized dog after id administration at 1 mg/kg. Format: functional, Canis lupus familiaris, Heart left ventricle. The note with it: route intraduodenal. The gist of the method:
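Anesthetized open-chest dogs. Left ventricular pressure was measured by Millar catheter and dP/dtmax derived. Compound was given as a 10-mL bolus into the duodenum through a catheter placed 2 cm distal to the pylorus via flank incision. Dissolved in DMF diluted to 10% in saline, or as HCl salt in saline. Response is % change over predrug control, monitored continuously.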

Experiment [12] deals with Canis familiaris. The experiment can be described thus: Percent change in left ventricular pressure (dP/dtmax) in anesthetized dog after iv administration at 0.1 mg/kg. It counts as functional, Canis lupus familiaris, Heart left ventricle. The gist of the method:
as §1

For experiment [13], the system named is Canis familiaris. The experiment can be described thus: Change in heart rate of anaesthetized, open chest dogs following 0.875 mg/kg i.v. administration. Format: functional, Canis lupus familiaris. The note with it: route intravenous. The gist of the method:
as §1

Experiment [14] has as its system Canis familiaris. The experiment can be described thus: Percent change in heart rate (HR) in anesthetized open chest dogs after a iv dose of 1 mg/kg. Format: functional, Canis lupus familiaris. The gist of the method: as §1
Experiment [15] concerns Canis familiaris. In words: 50% increase in contractile force in one to three anesthetized dogs administered intravenously. It counts as functional. The note with it: Canis lupus familiaris, iv. The gist of the method: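 Anesthetized dogs (one to three). Compound is infused iv in three to four stepwise increasing doses, each over 5 min once the previous effect has peaked. Contractile force is recorded with a Walton Brodie strain gauge on the right ventricle. The dose (μg/kg) giving a 50% rise over control CF is read from the dose-response curve, graphically (n < 3) or by linear regression (n ≥ 3).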

Experiment [16] deals with Canis familiaris. In words: Change in heart contractile force of anaesthetized, open chest dogs following 0.875 mg/kg i.v. administration. The note with it: route intravenous. It counts as functional, Canis lupus familiaris. The gist of the method:
as §1

The test system of experiment [17] is Canis familiaris. In words: Percent change in mean arterial blood pressure (MAP) in anesthetized open chest dogs iv administration at 1 mg/kg. Format: functional, Canis lupus familiaris. The gist of the method: as §1
Experiment [18] deals with Canis familiaris. In words: Percent change in mean arterial blood pressure (MAP) in anesthetized open chest dogs iv administration at 0.8750 mg/kg. Format: functional, Canis lupus familiaris. The note with it: dose 0.875 mg/kg. The gist of the method:
as §1

In experiment [19] the test system is Canis familiaris. The experiment can be described thus: Contractile force in anesthetized open chest dogs id administration 1.00 mg/kg. The note with it: route intraduodenal. Format: functional, Canis lupus familiaris. The gist of the method: as §4
Experiment [20] deals with Canis familiaris. The experiment can be described thus: Change in left ventricular pressure of anaesthetized, open chest dogs following 0.875 mg/kg i.v. administration. It counts as functional, Canis lupus familiaris, Heart left ventricle. The note with it: route intravenous. The gist of the method: as §1
The target in a further experiment is Phosphodiesterase 3 (Homo sapiens, UniProt Q14432+Q13370). The experiment can be described thus: Inhibition of phosphodiesterase fraction III in anesthetized open chest dogs. It counts as functional, Canis lupus familiaris. The note with it: target entry is the homologue from another species. The gist of the method: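 Enzyme is dog heart PDE-III, the third DEAE-cellulose fraction eluted at 800 mM sodium acetate. Compounds are tested at 0.01–1000 μM with 0.25 μM cAMP containing [³H]cAMP, in 0.05 M Tris-HCl pH 7.4 with 5 mM MgCl2. The reaction is stopped by heat, then snake venom converts product to adenosine. [³H]adenosine is counted by scintillation after Dowex separation. IC50 comes from ≥2 determinations, each in duplicate.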

In experiment [21] the test system is Canis familiaris. The experiment can be described thus: Percent change in heart rate (HR) in anesthetized open chest dogs after a iv dose of 8.75 mg/kg. Format: functional, Canis lupus familiaris. The gist of the method:
as §1

Experiment [22] concerns Canis familiaris. The experiment can be described thus: Percent change in left ventricular pressure (dP/dtmax) in anesthetized dog after iv administration at 8.75 mg/kg. It counts as functional, Canis lupus familiaris, Heart left ventricle. The gist of the method: as §1
For experiment [23], the system named is Canis familiaris. In words: Percent change in mean arterial blood pressure (MAP) in anesthetized open chest dogs iv administration at 8.75 mg/kg. Format: functional, Canis lupus familiaris. The gist of the method: as §1
Experiment [24] deals with Canis familiaris. The experiment can be described thus: Percent increase in contractile force (CF) in anesthetized open-chest dogs iv administration of 8.75 mg/kg. It counts as functional, Canis lupus familiaris. The gist of the method:
as §2

The test system of experiment [25] is Canis familiaris. The experiment can be described thus: Percent increase in contractile force (CF) in anesthetized open-chest dogs id administration of 1 mg/kg. It counts as functional, Canis lupus familiaris. The note with it: route intraduodenal. The gist of the method:
as §4

Experiment [26] has as its system Canis familiaris. The experiment can be described thus: Percent increase in contractile force (CF) in anesthetized open-chest dogs iv administration of 0.1 mg/kg. It counts as functional, Canis lupus familiaris. The gist of the method: as §1
Experiment [27] has as its system Canis familiaris. In words: Percent change in heart rate (HR) in anesthetized open chest dogs after a iv dose of 3.75 mg/kg. It counts as functional, Canis lupus familiaris. The gist of the method: as §1
For experiment [28], the system named is Canis familiaris. The experiment can be described thus: Percent change in left ventricular pressure (dP/dtmax) in anesthetized dog after iv administration at 3.75 mg/kg. It counts as functional, Canis lupus familiaris, Heart left ventricle. The gist of the method:
as §1

Experiment [29] deals with Canis familiaris. In words: Percent increase in contractile force (CF) in anesthetized open-chest dogs iv administration of 3.75 mg/kg. Format: functional, Canis lupus familiaris. The gist of the method: as §2
In experiment [30] the test system is Canis familiaris. The experiment can be described thus: Percent change in mean arterial blood pressure (MAP) in anesthetized open chest dogs iv administration at 3.75 mg/kg. Format: functional, Canis lupus familiaris. The gist of the method: as §1

As usually defined, the ED50 is the midpoint of the dose-response relation. As usually defined, the IC50 is the concentration at which inhibition is half-maximal.

Take `COc1cc2cc(O)nc(C)c2cc1OC`: the values for the Change in the experiment on Canis familiaris [1] and with Canis familiaris [4] were 25% and -32%, respectively. For the same compound, the Increase amounted to 55% in the experiment on Canis familiaris [2] and 100% with Canis familiaris [3].

In the case of `Cc1[nH]c(=O)c(C#N)cc1-c1ccncc1` [MILRINONE], the Change is given as 15% in the experiment on Canis familiaris [5], 14% in the experiment on Canis familiaris [6], -13% in the experiment with Canis familiaris [9] and -3% in the experiment with Canis familiaris [10]. For the same compound, the Increase in the experiment with Canis familiaris [7] turned out to be 85%; with Canis familiaris [8] it was 105%; in the experiment with Canis familiaris [11] it was 36%; with Canis familiaris [12], 76%.

Regarding `CCCc1c(O)nc(C)c2cc(OC)c(OC)cc12`, the Change in the experiment on Canis familiaris [13] came out at 22%; in the experiment on Canis familiaris [14], 5%; in the experiment on Canis familiaris [17], 3%; with Canis familiaris [18], 4%. This compound displayed an ED50 in the experiment with Canis familiaris [15] of 0.125 mg/kg. For the same compound, the Increase is 108% in the experiment on Canis familiaris [16], 20% in the experiment with Canis familiaris [19], 20% in the experiment on Canis familiaris [11] and 55% in the experiment with Canis familiaris [20]. This compound also displayed an IC50 at Phosphodiesterase 3 of 5 µM.

On to `COc1ccc2cc(O)ncc2c1OC`, for which the Change in the experiment with Canis familiaris [21] is on record as 13%; in the experiment on Canis familiaris [23] it was -7%. For the same compound, the figures for the Increase with Canis familiaris [22] and with Canis familiaris [24] were 34% and 60%, respectively.

For the compound `COc1cc2c(C)nc(O)c(C)c2cc1OC`, the Change was 15% with Canis familiaris [5], 8% in the experiment on Canis familiaris [14], -6% in the experiment on Canis familiaris [17] and -4% in the experiment with Canis familiaris [10]. The compound also had an ED50 in the experiment with Canis familiaris [15] of 0.04 mg/kg. Moreover, the Increase in the experiment with Canis familiaris [25] was found to be 64%; in the experiment with Canis familiaris [26], 80%; in the experiment with Canis familiaris [11], 30%; with Canis familiaris [12], 48%. Also, the IC50 against Phosphodiesterase 3 turned out to be 10 µM.

Take `Cc1nc(O)cc2cc3c(cc12)OCO3`: the Change with Canis familiaris [27] is given as 13%; in the experiment on Canis familiaris [30], -10%. Also, the Increase in the experiment with Canis familiaris [28] is 32%; with Canis familiaris [29], 82%.
